Source: ChEMBL document CHEMBL1132135, “Potent, orally absorbed glucagon receptor antagonists” (Bioorg Med Chem Lett, 1999)

Columns and labels:
[1] = Selectivity ratio between the binding value of human glucagon receptor (GGR) with Mg+2 and the value of p38 kinase
Glucagon receptor [2] = target: T1, Glucagon receptor (Homo sapiens, UniProt P47871); test: biochemical; type: cell-based, CHO
Glucagon receptor [3] = target: T2, Glucagon receptor (Mus musculus, UniProt Q61606); test: Binding affinity towards glucagon receptor determined by reduction in binding of [125I]glucagon to the murine glucagon receptor (GGR) expressed on CHO cells in absence of Mg+2; type: cell-based
T2 sequence (Q61606 whole entry): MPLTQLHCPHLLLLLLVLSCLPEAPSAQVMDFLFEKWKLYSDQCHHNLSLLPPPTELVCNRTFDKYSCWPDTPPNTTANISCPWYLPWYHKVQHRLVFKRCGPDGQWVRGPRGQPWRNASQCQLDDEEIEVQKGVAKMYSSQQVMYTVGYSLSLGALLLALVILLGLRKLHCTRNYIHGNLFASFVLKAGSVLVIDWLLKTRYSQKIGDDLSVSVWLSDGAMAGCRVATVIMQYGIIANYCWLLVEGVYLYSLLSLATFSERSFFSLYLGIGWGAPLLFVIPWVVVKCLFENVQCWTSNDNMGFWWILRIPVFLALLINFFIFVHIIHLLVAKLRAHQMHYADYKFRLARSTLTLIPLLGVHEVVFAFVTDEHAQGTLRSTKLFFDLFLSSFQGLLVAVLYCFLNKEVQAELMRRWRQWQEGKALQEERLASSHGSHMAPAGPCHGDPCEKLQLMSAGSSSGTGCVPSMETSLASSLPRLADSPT

[4] = target: Glucagon receptor (Mus musculus) (UniProt Q61606); test: (§1) Binding affinity towards glucagon receptor determined by reduction in binding of 125 I-glucagon to the murine glucagon receptor (mGLUR) expressed on CHO cells in presence of Mg+2 at 1 uM; type: cell-based
Glucagon receptor (Mus musculus), sequence (Q61606 whole entry): as above

Glucagon receptor [5] = target: T1, Glucagon receptor; test: Binding affinity towards glucagon receptor determined by reduction in binding of [125I]glucagon to the human glucagon receptor (GGR) expressed on CHO cells in presence of Mg+2; type: cell-based
Summary of the method: (§2)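 Radioligand binding to the glucagon receptor was run with 5 mM Mg2+ added, described as a physiological concentration.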

[6] = target: Mitogen-activated protein kinase 14 (Homo sapiens, UniProt Q16539); test: Inhibitory activity against p38-alpha kinase
Mitogen-activated protein kinase 14, sequence (Q16539 whole entry): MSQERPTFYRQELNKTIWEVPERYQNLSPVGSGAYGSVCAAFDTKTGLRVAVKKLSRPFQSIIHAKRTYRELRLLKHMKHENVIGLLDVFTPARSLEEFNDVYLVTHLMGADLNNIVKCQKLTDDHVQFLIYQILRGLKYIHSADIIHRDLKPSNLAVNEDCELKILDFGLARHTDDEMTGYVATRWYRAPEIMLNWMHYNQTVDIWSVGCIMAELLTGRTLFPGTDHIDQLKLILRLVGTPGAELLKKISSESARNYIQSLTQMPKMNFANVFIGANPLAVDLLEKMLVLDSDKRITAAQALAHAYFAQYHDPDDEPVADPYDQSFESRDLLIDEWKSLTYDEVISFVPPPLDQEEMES

Glucagon receptor [7] = target: T2, Glucagon receptor; test: (§3) Binding affinity towards glucagon receptor determined by reduction in binding of 125 I-glucagon to the murine glucagon receptor (mGLUR) expressed on CHO cells in presence of Mg+2; type: cell-based
Summary of the method: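 Mg2+ added at 5 mM, a physiological level, to the binding medium. IC50 reported in µM, with the number of determinations noted; where no IC50 was reached, percent inhibition is given at a single tested concentration.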

Glucagon receptor [8] = target: T2, Glucagon receptor; test: as §1; type: cell-based
[9] = Inhibition of p38 kinase at 1 uM
[10] = Inhibition of p38 kinase; conditions: concentration not given here
[11] = target: Glucagon receptor (Mus musculus) (UniProt Q61606); test: Binding affinity towards glucagon receptor determined by reduction in binding of 125 I-glucagon to the murine glucagon receptor (mGLUR) expressed on CHO cells in presence of Mg+2 at 3 uM; type: cell-based
Glucagon receptor [12] = target: T1, Glucagon receptor; test: Binding affinity towards glucagon receptor determined by reduction in binding of 125 I-glucagon to the human glucagon receptor (hGLUR) expressed on CHO cells in absence of Mg+2 at 2 uM; type: cell-based
[13] = Inhibition of p38 kinase at 40 uM
[14] = Inhibition of p38 kinase at 10 uM
[15] = target: Glucagon receptor (Mus musculus) (UniProt Q61606); test: as §3; type: cell-based; conditions: concentration not given here; summary of the method: as §2
[16] = Inhibition of p38 kinase at 5 uM
Glucagon receptor [17] = target: T2, Glucagon receptor; test: Binding affinity towards glucagon receptor determined by reduction in binding of 125 I-glucagon to the murine glucagon receptor (mGLUR) expressed on CHO cells in presence of Mg+2 at 3 uM
[18] = Inhibition of p38 kinase at 2 uM

T1 sequence (P47871 whole entry): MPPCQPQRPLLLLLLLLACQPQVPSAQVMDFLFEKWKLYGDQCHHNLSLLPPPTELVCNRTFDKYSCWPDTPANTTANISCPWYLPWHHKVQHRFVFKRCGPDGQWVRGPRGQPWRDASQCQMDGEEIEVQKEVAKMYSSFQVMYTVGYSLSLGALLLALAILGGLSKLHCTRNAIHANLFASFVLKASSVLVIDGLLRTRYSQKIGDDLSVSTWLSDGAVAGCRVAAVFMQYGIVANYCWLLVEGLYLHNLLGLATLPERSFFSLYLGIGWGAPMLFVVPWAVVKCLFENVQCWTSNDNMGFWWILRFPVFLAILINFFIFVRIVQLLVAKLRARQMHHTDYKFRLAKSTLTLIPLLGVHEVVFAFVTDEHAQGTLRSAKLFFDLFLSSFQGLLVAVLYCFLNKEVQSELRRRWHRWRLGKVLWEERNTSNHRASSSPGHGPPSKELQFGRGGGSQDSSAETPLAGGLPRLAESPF

Compound | Ratio [1] | IC50 (Glucagon receptor [2]) [nM] | IC50 (Glucagon receptor [3]) [nM] | IC50 (Glucagon receptor [5]) [nM] | IC50 [6] [nM] | also measured
Fc1ccc(-c2cc(-c3ccc(Cl)cc3)[nH]c2-c2ccncc2)cc1 | 0.57 | 80 | 200 | 800 | 1400 | inhibition [4]: 43%
Clc1ccc(-c2ccc(-c3ccncc3)[nH]2)cc1 | – | 140 | 700 | > 3000 | > 10000 | IC50 (Glucagon receptor [7]): > 3000 nM
Clc1ccc(-c2cc(-c3ccccc3Br)c(-c3ccncc3)[nH]2)cc1 | 2.3 | 26 | – | 2300 | 1000 | –
O=C(O)c1cc(-c2ccc(Cl)cc2)[nH]c1-c1ccncc1 | – | > 3000 | – | – | > 1000 | –
Fc1ccc(-c2cc(-c3ccc(F)cc3)c(-c3ccncc3)[nH]2)cc1 | 1 | 90 | 430 | 350 | 340 | Inhibition (Glucagon receptor [8]): 7%
CC(C)Oc1ccccc1-c1cc(-c2ccc(Cl)cc2)[nH]c1-c1ccncc1 | 0.16 | 30 | 700 | 910 | 5540 | IC50 (Glucagon receptor [7]): > 1000 nM
Nc1ccc(-c2cc(-c3ccc(F)cc3)c(-c3ccncc3)[nH]2)cc1 | – | 1400 | – | – | 190 | –
O=C(NCc1ccccc1)c1cc(-c2ccc(Cl)cc2)[nH]c1-c1ccncc1 | – | > 3000 | – | – | – | inhibition [9]: 0%
COc1cccc(-c2cc(-c3ccc(Cl)cc3)[nH]c2-c2ccncc2)c1 | 1.1 | 60 | – | 450 | 420 | –
O=C(O)c1ccc(-c2cc(-c3ccc(F)cc3)c(-c3ccncc3)[nH]2)cc1 | – | > 3000 | – | – | 90 | –
CCCOc1cccc(OCCC)c1-c1cc(-c2ccc(Cl)cc2)[nH]c1-c1ccncc1 | – | 40 | 670 | 290 | – | IC50 (Glucagon receptor [7]): > 3000 nM; inhibition [10]: 5%
Fc1ccc(-c2cc(C3CCCCC3)[nH]c2-c2ccncc2)cc1 | 2.7 | 90 | > 1000 | 490 | 180 | IC50 (Glucagon receptor [7]): > 1000 nM
N#Cc1ccc(-c2cc(-c3ccc(F)cc3)c(-c3ccncc3)[nH]2)cc1 | 102 | 140 | 230 | 4900 | 50 | inhibition [11]: 42%
CN1CCC(c2cc(-c3ccc(F)cc3)c(-c3ccncc3)[nH]2)CC1 | > 130 | – | – | – | 20 | inhibition (Glucagon receptor [12]): 7%
Fc1ccc(-c2cc(-c3ccccc3)[nH]c2-c2ccncc2)cc1 | – | 390 | 2700 | – | 800 | –
COc1ccc(-c2cc(-c3ccc(Cl)cc3)[nH]c2-c2ccncc2)cc1 | 1.4 | 100 | 240 | 1600 | 1150 | inhibition [4]: 16%
CC(C)c1cc(-c2ccc(Cl)cc2)[nH]c1-c1ccncc1 | – | 32 | 60 | 110 | > 10000 | IC50 (Glucagon receptor [7]): > 3000 nM
Clc1ccc(-c2cc(C3CCCCC3)c(-c3ccncc3)[nH]2)cc1 | – | 100 | 60 | > 3000 | > 10000 | IC50 (Glucagon receptor [7]): > 3000 nM
CCOC(=O)c1ccc(-c2cc(-c3ccc(F)cc3)c(-c3ccncc3)[nH]2)cc1 | – | 850 | – | – | 260 | –
Cc1cc(-c2ccc(F)cc2)c(-c2ccncc2)[nH]1 | > 9 | > 3000 | – | – | 320 | –
CC(C)(C)c1ccc(-c2cc(-c3ccc(F)cc3)c(-c3ccncc3)[nH]2)cc1 | – | 850 | – | – | > 10000 | –
CCCOc1cc(Br)ccc1-c1cc(-c2ccc(Cl)cc2)[nH]c1-c1ccncc1 | – | 4 | 49 | 130 | – | IC50 (Glucagon receptor [7]): 830 nM
C[S+]([O-])c1ccc(-c2cc(-c3ccncc3)c(-c3ccc(F)cc3)[nH]2)cc1 (stereo not given) | – | – | – | – | 5.3 | inhibition (Glucagon receptor [12]): 31%
O=C(OCc1ccccc1)c1cc(-c2ccc(Cl)cc2)[nH]c1-c1ccncc1 | – | 60 | 800 | 1300 | – | inhibition [13]: 69%; inhibition [4]: 8%

Compound | Ratio [1] | IC50 (Glucagon receptor [2]) [nM] | IC50 (Glucagon receptor [3]) [nM] | IC50 (Glucagon receptor [5]) [nM] | IC50 [6] [nM] | also measured
CCCOc1ccc(Cl)cc1-c1cc(-c2ccc(Cl)cc2)[nH]c1-c1ccncc1 | – | 6 | 50 | 170 | – | IC50 (Glucagon receptor [7]): 1000 nM; inhibition [14]: 31%
COc1ccc(-c2cc(-c3ccc(F)cc3)c(-c3ccncc3)[nH]2)cc1 | – | 590 | – | – | 2800 | –
Cc1ccc(-c2cc(-c3ccc(F)cc3)c(-c3ccncc3)[nH]2)cc1 | 1.3 | 250 | – | 2200 | 1690 | –
Fc1ccc(-c2cc(-c3cccc(Cl)c3)[nH]c2-c2ccncc2)cc1 | 2.3 | 40 | 460 | 990 | 420 | inhibition [4]: 28%
Clc1ccc(-c2cc(-c3ccc(Br)cc3)c(-c3ccncc3)[nH]2)cc1 | 7.6 | 140 | – | 2300 | 300 | –
C[S+]([O-])c1ccc(-c2cc(-c3ccc(F)cc3)c(-c3ccncc3)[nH]2)cc1 (stereo not given) | – | 1100 | – | – | 670 | –
COc1ccccc1-c1cc(-c2ccc(Cl)cc2)[nH]c1-c1ccncc1 | 0.18 | 70 | 400 | 500 | 2650 | inhibition [15]: 6%
CCCNc1ccccc1-c1cc(-c2ccc(Cl)cc2)[nH]c1-c1ccncc1 | – | 20 | 440 | 270 | – | IC50 (Glucagon receptor [7]): > 3000 nM; inhibition [16]: 52%
CSc1ccc(-c2cc(-c3ccncc3)c(-c3ccc(F)cc3)[nH]2)cc1 | – | – | – | – | 44 | inhibition (Glucagon receptor [12]): 0%
O=[N+]([O-])c1ccc(-c2cc(-c3ccc(F)cc3)c(-c3ccncc3)[nH]2)cc1 | – | 360 | – | – | 50 | –
CCCCCCOc1ccccc1-c1cc(-c2ccc(Cl)cc2)[nH]c1-c1ccncc1 | 0.18 | 40 | 340 | 500 | 2680 | inhibition [4]: 22%
CSc1ccc(-c2cc(-c3ccc(F)cc3)c(-c3ccncc3)[nH]2)cc1 | – | 290 | – | – | 1230 | –
Clc1ccc(-c2cc(-c3ccc(Cl)cc3)c(-c3ccncc3)[nH]2)cc1 | 5 | 190 | 220 | 810 | 160 | Inhibition (Glucagon receptor [17]): 42%
CCCOc1ccccc1-c1cc(-c2ccc(Cl)cc2)[nH]c1-c1ccncc1 | 0.05 | 8 | 30 | 140 | 2840 | IC50 (Glucagon receptor [7]): 700 nM
C[S+]([O-])c1ccc(-c2nc(-c3ccc(F)cc3)c(-c3ccncc3)[nH]2)cc1 (stereo not given) [SB-203580] | – | – | – | – | – | IC50 [18]: 37 nM; inhibition (Glucagon receptor [12]): 18%
CCc1ccc(-c2cc(-c3ccc(F)cc3)c(-c3ccncc3)[nH]2)cc1 | – | 370 | – | – | 1360 | –
CCOc1ccccc1-c1cc(-c2ccc(Cl)cc2)[nH]c1-c1ccncc1 | 0.03 | 40 | 340 | 500 | 14200 | inhibition [15]: 22%
C=CCOc1ccccc1-c1cc(-c2ccc(Cl)cc2)[nH]c1-c1ccncc1 | 0.05 | 17 | 270 | 260 | 4740 | inhibition [11]: 50%
Fc1ccc(-c2cc(-c3ccc(Cl)cc3Cl)[nH]c2-c2ccncc2)cc1 | 2.2 | 40 | 340 | 950 | 420 | inhibition [4]: 13%
CCOC(=O)c1cc(-c2ccc(Cl)cc2)[nH]c1-c1ccncc1 | – | 90 | 500 | 400 | > 1000 | IC50 (Glucagon receptor [7]): > 3000 nM
Clc1ccc(-c2cc(-c3ccccc3)c(-c3ccncc3)[nH]2)cc1 | 1.8 | 60 | – | 380 | 210 | –
CCCCOc1ccccc1-c1cc(-c2ccc(Cl)cc2)[nH]c1-c1ccncc1 | – | 10 | 80 | 180 | – | IC50 (Glucagon receptor [7]): 1200 nM; inhibition [9]: 16%
CC(C)COc1ccccc1-c1cc(-c2ccc(Cl)cc2)[nH]c1-c1ccncc1 | 0.05 | 3 | 150 | 200 | 3760 | inhibition [15]: 17%
Fc1ccc(-c2cc[nH]c2-c2ccncc2)cc1 | > 18 | > 3000 | – | > 3000 | 160 | –
